# Compound activity from PubChem BioAssay.
# Rows were chosen to be rich in hits. Some 2.6% of all compounds tested hit in one or more screens of this group.
# SENP1 inh: SENP1 (human) catalytic domain inhibition; Q9P0U3; recombinant SENP1 catalytic domain, CyPet-SUMO1-YPet FRET cleavage; inhibition, % at 10 µM; 360,000 tested, 0.21% active;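 active = inhibition at least 30% at 10 µM, raw YFP signal under a set limit, fluorescence ratio 0.5 to 1.5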;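 also: 0% = enzyme with DMSO and 100% = no enzyme wells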
# Target sequence (Q9P0U3 419-644 limits assumed): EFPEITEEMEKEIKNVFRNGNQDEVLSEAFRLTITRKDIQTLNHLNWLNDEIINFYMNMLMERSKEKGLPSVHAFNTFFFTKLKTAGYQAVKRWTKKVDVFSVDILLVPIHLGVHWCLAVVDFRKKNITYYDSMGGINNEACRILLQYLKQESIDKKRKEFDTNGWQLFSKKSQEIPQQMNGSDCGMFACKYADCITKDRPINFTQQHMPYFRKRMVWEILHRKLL
#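 Assay system: hSENP1 catalytic domain, recombinant. Amount: SENP1 enzyme, 20 pM final. Schedule: 50 min reaction, RT, dark. Technique: FRET, CFP and YFP emission. Control set: no-enzyme wells low, DMSO-plus-enzyme wells high control.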
# SENP8 block-1: SENP8 (human) protease inhibition; Q96LD8; recombinant SENP8, Nedd8 substrate fluorescence; inhibition, % at 20 µM; 360,000 tested, 0.64% active; AID 602440; in the data active = inhibition mostly above about 40%, no sharp cut-off; inactive = mostly below about 27%
# Target sequence (Q96LD8 whole entry, looked up): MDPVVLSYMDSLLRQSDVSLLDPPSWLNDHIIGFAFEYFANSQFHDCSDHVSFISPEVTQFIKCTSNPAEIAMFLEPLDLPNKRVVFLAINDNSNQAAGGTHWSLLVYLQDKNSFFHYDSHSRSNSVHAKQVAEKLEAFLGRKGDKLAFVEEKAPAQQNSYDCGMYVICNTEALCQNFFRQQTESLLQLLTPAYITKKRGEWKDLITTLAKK
# SENP8 block-2: blocks the human protease SENP8; Q96LD8; purified SENP8, Z-RLRGG-aminoluciferin cleavage, luminescence; inhibition, % at 10 µM; 330,000 tested, 1.2% active; in the data active = inhibition above about 50%
# Platelet DG rel: platelet dense granule release activity | 300,000 tested, 0.22% active | inhibition, %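 (compounds screened at 7.5 µM in platelet-rich plasma)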 | AID 1663 | human platelet-rich plasma, SFLLRN dense granule ATP release, luminescence;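 active = mean replicate score, as percent of positive control, at or above 50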
# SENP6 block: SENP6 protease inhibition. inhibition, % at 10 µM. Recombinant SENP6 catalytic domain, aminoluciferin luminescence. AID 2599. Q9GZR1. 330,000 tested, 1.8% active;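 active = inhibition above about 50% at the single tested dose, limit read from the data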;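 also: plate controls were DMSO wells with enzyme for no effect and DMSO wells lacking enzyme for full effect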
# SENP7 block: blocks the human protease SENP7; 330,000 tested, 1.5% active; recombinant SENP7, Z-RLRGG-aminoluciferin luminescence, 40 min; inhibition, % at 5 µM;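 active = inhibition above about 50% at the single test dose, limit read from the data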;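 also: plate controls were DMSO with enzyme for no effect and no enzyme buffer wells for full effect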
# SENP8 conf: human SENP8 inhibition, confirmed; inhibition, % at 12.5 µM; shares compounds with SENP7 block; 6,200 tested, 40% active; Recombinant SENP8, Z-RLRGG-aminoluciferin luminescence, 60 min;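 active = mean inhibition across replicates above about 50%, limit read from the data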
# SENP6 conf: human SENP6 inhibition, confirmed; AID 488915; recombinant SENP6, Z-RLRGG-aminoluciferin luminescence; inhibition, % at 12.5 µM; shares compounds with SENP7 block; 6,200 tested, 58% active
# SENP7 confirm: confirmation of human SENP7 protease inhibitors. 6,200 tested, 69% active. shares compounds with SENP7 block. inhibition, % at 12.5 µM. recombinant SENP7, Z-RLRGG-aminoluciferin luminescence, 40 min. AID 488917
# Casp3 SENP sel: inhibits human caspase-3 in SENP selectivity test; shares compounds with SENP7 block; purified caspase-3, Z-DEVD-aminoluciferin luminescence, 60 min; inhibition, % at 12.5 µM; 6,200 tested, 60% active;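 active = mean inhibition above about 50%, limit read from the data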;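 also: plate controls were enzyme with DMSO for no effect and wells without caspase-3 for full effect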
# SENP luc ctr: counter-screen for SENP inhibitors: luminescence interference. shares compounds with SENP7 block. Pre-incubated SENP8/Z-RLRGG-aminoluciferin, luciferase luminescence interference. inhibition, % at 12.5 µM. 6,200 tested, 39% active;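 active = mean inhibition above about 50% when retested at one dose, limit read from the data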;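 also: plate controls were DMSO wells with completed reaction for no effect and substrate without enzyme for full effect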
# * marks the source's active call; other numbers are inactive results; x = not tested or not shown.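 The calls were made as follows, unless noted: active = mean inhibition above about 50% in the one-dose retest (limit read from the data); inactive = the rest.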
SMILES,SENP1 inh,SENP8 block-1,SENP8 block-2,Platelet DG rel,SENP6 block,SENP7 block,SENP8 conf,SENP6 conf,SENP7 confirm,Casp3 SENP sel,SENP luc ctr
CN1CCN(c2ccccc2/C=C2/C(=O)Nc3ccccc32)CC1,12,19,4,5,3,8,x,x,x,x,x
CCc1ccc2nc3sc(C(=O)O)cc3cc2c1,-1,-33,37,1,50*,4,58*,53*,82*,76*,67*
Cn1ccsc1=NC(=O)c1ccc(OC(F)(F)F)cc1,2,-65,51*,11,63*,61*,56*,58*,88*,62*,66*
Cc1cccn2cc(-c3ccccc3)nc12,0,-229,53*,0,74*,69*,11,71*,93*,85*,70*
CCCCCCn1cc(CN2CC(N3CCN(Cc4cccc(C)c4)CC3)CS2(=O)=O)nn1 (stereo not drawn),0,26,x,x,x,x,x,x,x,x,x
Cc1cccc(C)c1Nc1c(-c2ccccn2)nc2ccccn12,-14,-440,4,-16,11,8,x,x,x,x,x
COc1cc(/C=C2/C(=O)N(c3ccc(C(=O)O)cc3)N=C2C)cc(OC)c1O,3,24,8,7,31,47,x,x,x,x,x
CC1CC2(CCCC2)N(C(=O)N(C)C)c2ccc(F)cc21 (stereo not drawn),-1,4,-6,0,-40,1,x,x,x,x,x
Clc1ccc2nc(N3CCCCC3)sc2c1,2,33,88*,-3,97*,90*,78*,84*,89*,82*,46
O=C(/C=C\Nc1ccc2c(c1)OCO2)c1ccc2c(c1)OCO2,-24,-51,30,18,-7,86*,10,15,-2,10,-1
Cc1cccc(-c2cc3nc(-c4ccccc4)cc(=O)n3[nH]2)c1,-5,-292,88*,-5,89*,51*,14,74*,27,17,5
O=C(NNc1nc2ccccc2s1)Nc1ccccc1,-1,-4,-9,2,-24,1,x,x,x,x,x
O=C(O)C1=CCCc2ccc(F)cc21,1,13,x,x,x,x,x,x,x,x,x
Fc1ccc(-c2nnc(NC3=NCCCCC3)o2)cc1,2,19,89*,64*,91*,98*,11,95*,102*,98*,75*
C[C@]1(CC/C(=C/CO)CO)[C@H](C=O)CC[C@@]23COC(=O)C2=CCC[C@@H]31,2,7,x,x,x,x,x,x,x,x,x
COc1ccc2cc(C(=O)C3CCCN(C(=O)Cc4c(C)noc4C)C3)ccc2c1 (stereo not drawn),2,-377,-11,-1,10,2,x,x,x,x,x
COC1=CC(=O)C=C(OC)C1=O,-1,22,x,x,x,x,x,x,x,x,x
Cc1ccc(Nc2nc(=O)c3cc([N+](=O)[O-])ccc3s2)cc1,2,33,0,-1,-9,-4,x,x,x,x,x
COc1ccc(-c2csc(N3C(=N)SCC3=O)n2)cc1,2,21,80*,-6,74*,9,20,12,17,18,0
Cc1ccc(NC(=O)C2CCN(C(=O)NCc3ccccc3)CC2)cc1C,0,12,2,-2,-13,2,x,x,x,x,x
CN1CCN(C(=O)CCN2C(=O)/C(=C/c3cccc(Br)c3)SC2=S)CC1,2,29,-5,-1,-3,6,x,x,x,x,x
COc1ccc(COC(=O)c2c(C)nn(-c3ccccc3)c2Cl)cc1,3,6,30,-4,61*,18,29,32,54*,30,15
Oc1c(C=Nc2ccccc2)sc2ccccc12,-31,-105,97*,45,97*,101*,92*,100*,103*,98*,16
N/C(=N\OC(=O)c1ccccc1F)c1cccc([N+](=O)[O-])c1,0,19,34,-8,13,64*,24,44,78*,51*,43
COc1ccc(/C(N)=N/OC(=O)c2cccs2)cc1,2,11,58*,0,77*,15,64*,74*,95*,75*,82*
SMILES,SENP1 inh,SENP8 block-1,SENP8 block-2,Platelet DG rel,SENP6 block,SENP7 block,SENP8 conf,SENP6 conf,SENP7 confirm,Casp3 SENP sel,SENP luc ctr
COc1ccc(-c2cn(CCC(=O)O)c(-c3ccncc3)n2)cc1,4,-132,-10,x,-9,-1,x,x,x,x,x
O=c1cc(-c2ccc(O)cc2)oc2ccc(O)cc12,-13,-278,19,3,51*,30,12,20,61*,45,45
O=C(N/N=C/c1cc([N+](=O)[O-])ccc1O)c1ccc2c(c1)OCCO2,-14,-4,85*,-24,93*,89*,14,18,16,23,-1
CCN1c2cccc3cccc(c23)S1(=O)=O,1,-301,-5,3,-10,-5,x,x,x,x,x
Cc1ccccc1NC(=O)c1onc2c1CCCC2,0,8,66*,9,83*,55*,22,63*,90*,85*,72*
O=C(NO)c1ccccc1O,1,-5,6,-5,-6,2,x,x,x,x,x
CC(C)N(C(=O)Nc1ccc2nsnc2c1)C(C)C,x,x,97*,-1,98*,95*,83*,89*,75*,12,9
CC(=O)N1CCN(c2ccc(NC(=S)NC(=O)/C=C/c3ccccc3)cc2)CC1,x,x,0,-6,-7,4,x,x,x,x,x
Nc1nc(N)c(N=Nc2ccccc2)c(=O)[nH]1,-11,16,x,x,x,x,x,x,x,x,x
COc1cc(OC)cc(C(=O)Nc2ccc3nc4n(c(=O)c3c2)CCCC4)c1,0,7,77*,17,87*,86*,58*,82*,96*,92*,80*
COc1ccc(C(CC(=O)N2CCCC(C)C2)c2c(OC)cc(OC)c3ccc(=O)oc23)cc1 (stereo not drawn),-5,-498,7,16,-15,-6,x,x,x,x,x
CCOc1ccc(OCCn2nnc3ccccc3c2=O)cc1,-3,-5,58*,5,69*,67*,36,60*,89*,81*,50*
O=C1C(Nc2ccccc2)=CC(c2ccc(O)cc2)N1c1ccccc1 (stereo not drawn),-73,-452,5,-3,58*,3,9,5,-3,4,2
Cc1ccc(S(=O)(=O)N2CCC(C(=O)OCC(=O)N(C)CC(=O)Nc3ccc(F)cc3)CC2)cc1C,1,10,-1,17,0,-2,x,x,x,x,x
